RGS4 pot: RGS4 potentiation or activation; HEK293 M3R/inducible RGS4, carbachol calcium flux Fluo4; stronger effect = lower value; B-score at 10 µM; 0.92% of 310,000 active;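 active = B-score of the integrated calcium signal more than 4 SD below the library mean, with starting fluorescence not abnormally high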;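 also: negative B-score means reduced calcium response which marks RGS4 activation or potentiation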
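Reagent: ECmax carbachol challenge; Test system: M3R-expressing HEK293 line, RGS4 induced by doxycycline; Schedule: overnight RGS4 induction, 30 min dye load 37 °C, 20 min compound RT; Detection: calcium dye Fluo4 fluorescence; Read-out: Agonist-evoked peak-minus-minimum fluorescence over baseline, integrated ratio, B score.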
MrgX1 allo act: allosterically activates human MrgX1 receptor signaling; 0.63% of 310,000 active; Q96LB2; MrgX1-HEK293, Fluo-4 calcium flux, FDSS; stronger effect = higher value; B-score at 10 µM;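 active = plate-corrected calcium response at least 3 library SD above typical, normal starting fluorescence, not activating the receptor alone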;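 also: compound read alongside a low EC10 to EC30 dose of BAM8-22 agonist; peak minus trough fluorescence over baseline measured at the second addition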
Target sequence (Q96LB2 whole entry, looked up): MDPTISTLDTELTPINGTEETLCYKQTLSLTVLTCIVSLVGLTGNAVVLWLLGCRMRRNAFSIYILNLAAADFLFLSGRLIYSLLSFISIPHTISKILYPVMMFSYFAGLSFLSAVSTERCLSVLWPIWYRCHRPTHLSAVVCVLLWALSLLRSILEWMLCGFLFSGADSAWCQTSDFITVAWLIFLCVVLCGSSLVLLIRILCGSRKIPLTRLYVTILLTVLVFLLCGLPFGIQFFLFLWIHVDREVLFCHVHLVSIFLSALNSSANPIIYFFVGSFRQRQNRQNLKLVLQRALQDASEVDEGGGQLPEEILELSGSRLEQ
RGS4 block: inhibitors of human RGS4 | 0.45% of 310,000 active | P49798 | AID 463165 | HEK293 M3R/RGS4 inducible, Fluo-4 calcium flux; stronger effect = higher value; triggered by carbachol at its EC20 | B-score at 10 µM;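 active = B-score, a plate-corrected calcium signal, over three deviations above library mean, with baseline fluorescence within five deviations of library mean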;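 also: RGS4 expression induced by doxycycline in cells with stable M3 receptor; B-score is computed from the integrated fluorescence ratio over baseline after carbachol; higher B-score means a larger calcium signal and so more RGS4 inhibition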
Target sequence (P49798 whole entry, looked up): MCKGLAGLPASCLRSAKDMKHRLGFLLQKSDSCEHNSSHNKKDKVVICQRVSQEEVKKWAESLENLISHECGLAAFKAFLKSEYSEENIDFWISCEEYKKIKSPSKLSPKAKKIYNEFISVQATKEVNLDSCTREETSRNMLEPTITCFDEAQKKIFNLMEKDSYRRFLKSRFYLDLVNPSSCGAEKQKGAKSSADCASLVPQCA
MrgX1 antagonist: blocks BAM8-22 activation of human MrgX1 receptor. MRGX1-HEK293 calcium flux, Fluo-4, BAM8-22 antagonism; stronger effect = lower value. Q96LB2. 1.3% of 310,000 active. AID 588676. B-score at 10 µM;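 active = calcium-response B-score plate-corrected more than 3 library SD below zero, starting fluorescence within 5 deviations, no agonist response on first addition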;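 also: peak minus trough fluorescence over baseline after final BAM8-22 challenge near maximal dose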
MrgX1 ag: agonists of human MrgX1 receptor; Q96LB2; MrgX1-HEK293 cells, Fluo-4 calcium fluorescence, agonist mode; stronger effect = higher value; B-score at 10 µM; 0.44% of 310,000 active; AID 588627;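 active = calcium response B-score plate-corrected fluorescence ratio at least 3 library SD, with starting fluorescence B-score inside 5 SD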
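Material: MrgX1-expressing HEK293 cells; input: 15,000 cells per well; doses: test compound given as first of three sequential additions; schedule: overnight plating before 1 h dye loading; technique: Fluo-4 NW calcium-flux fluorescence, kinetic read; evaluation: baseline-normalised fluorescence change ratio, B-scored; control set: plate-wise positive and negative controls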
MrgX1 antag conf: human MrgX1 receptor antagonism, re-confirmation screen; shares compounds with MrgX1 antagonist; MrgX1-HEK293, BAM8-22 calcium flux, Fluo-4; stronger effect = lower value; remaining BAM8-22 calcium response % of control (stronger effect = lower value), % at 10 µM; 19% of 2,300 active; AID 602420;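 active = remaining agonist calcium response no higher than 100% minus 3 SD of agonist-only control wells, with starting fluorescence near control levels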;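 also: agonist BAM8-22 given at a near maximal EC90 to ECmax level; peak minus minimum fluorescence divided by baseline after agonist addition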
HEK293 Ca flux: activity in parental HEK293 cells lacking MrgX1; 2% of 4,000 active; shares compounds with MrgX1 antagonist; Fluo-4 calcium fluorescence, FDSS; fluorescence ratio F(max-min)/F0 at 10 µM;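 active = duplicate-averaged calcium fluorescence ratio at least three times the standard deviation of buffer wells, a nonspecific response in parental cells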
HEK293 Ca counter: counter-screen for MrgX1 allosteric activators: effect in parental HEK293 cells; shares compounds with MrgX1 antagonist; parental HEK293 calcium flux, Fluo-4 fluorescence ratio; stronger effect = higher value; AID 624114; 0.4% of 4,000 active; fluorescence ratio F(max-min)/F0 at 10 µM;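 active = calcium fluorescence ratio, averaged over duplicates, at least 3 SD of the buffer-well ratio, meaning a nonspecific response in receptor-free cells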;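 also: untransfected parental HEK293 lacking MrgX1 used as counterscreen for MrgX1 allosteric activators; fluorescence change taken during the second addition on a kinetic imager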
HEK293 Ca cntr2: counter-screen for MrgX1 activators: effect in parental HEK293 cells. 8.7% of 4,000 active. fluorescence ratio F(max-min)/F0 at 10 µM. Fluo-4 calcium fluorescence (FDSS); stronger effect = higher value. shares compounds with MrgX1 antagonist;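 active = calcium fluorescence ratio at least three times the spread of buffer wells, meaning a non-specific response in parental cells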
Numbers without * were called inactive; i = inactive; . = not tested or not shown. This is a sample that favours compounds with a hit; in the whole collection about 3.5% have one here.

SMILES | RGS4 pot | MrgX1 allo act | RGS4 block | MrgX1 antagonist | MrgX1 ag | MrgX1 antag conf | HEK293 Ca flux | HEK293 Ca counter | HEK293 Ca cntr2
CN(Cc1ccccc1)C(=O)c1ccc(NC(=O)c2ccccc2)cc1 | i | i | i | -5.53* | i | i | i | i | i
CC(C)NC(=O)c1cc2cc(Br)ccc2oc1=O | i | i | i | i | i | . | . | . | .
Cn1c(=O)[nH]c(=O)c2c1nc(SCC(=O)O)n2CCCc1ccccc1 | i | i | i | -6.86* | i | 83.8%* | i | i | i
CN=C1S/C(=C\c2cccc(Cl)c2Cl)C(=O)N1C | i | i | i | i | i | . | . | . | .
Cn1c(=O)c2sccc2n2c(CCCC(=O)N3CCN(c4ccccn4)CC3)nnc12 | i | i | i | i | i | . | . | . | .
COc1cc(NC(=O)c2ccc(S(=O)(=O)N(C)C)cc2)cc(OC)c1OC | i | i | i | -5.33* | i | i | i | i | i
O=[N+]([O-])c1ccc(Cl)c(S(=O)(=O)Nc2ccc(-c3ccc(N4CCOCC4)nn3)cc2)c1 | i | i | i | i | i | . | . | . | .
CCOC(=O)C1CCN(S(=O)(=O)c2ccc3[nH]c(=O)ccc3c2)CC1 | i | i | i | -4.73* | i | i | i | i | i
CC(=O)c1cccc(NC(=O)CN(C)S(=O)(=O)c2cccc3nsnc23)c1 | i | i | i | i | i | . | . | . | .
CCN(Cc1ccccc1)S(=O)(=O)c1ccc(C(=O)N(CCCN(C)C)c2nc3cc(C)cc(C)c3s2)cc1 | i | i | i | i | i | . | . | . | .
CCOc1ccccc1NC(=O)Nn1cnnc1 | i | i | i | i | i | . | . | . | .
O=C(Nc1ccc(C(=O)N2CCCC2)cc1)c1ccccc1Br | i | i | i | i | i | . | . | . | .
CCC(C)NC(=O)C1c2ccccc2C(=O)N(c2ccc(OC)cc2)C1c1ccc(OC)cc1 (configuration not stated) | i | i | i | -6.46* | i | i | i | i | i
Cc1ccc(CNc2nc3ccccc3n2C)o1 | i | i | i | i | i | . | . | . | .
COCCn1c(C)cc(C(=O)CSc2n[nH]c(N)n2)c1C | i | i | i | -4.83* | i | i | i | i | i
CCOC(=O)C1=C(COC(=O)C2CC(=O)N(c3ccc(C)cc3)C2)NC(=O)NC1C (configuration not stated) | i | i | i | -5.77* | i | i | i | i | i
Cn1c(SCc2ccc(C#N)cc2)nnc1-c1cccc(Cl)c1 | i | i | i | -4.7* | i | i | i | i | i
O=C1CC(c2ccccc2)CC(O)=C1C=NCc1ccc(Cl)c(Cl)c1 (configuration not stated) | i | i | i | i | i | . | . | . | .
CCCc1ccc(OCc2ccccc2)c2c(=O)cc(C(=O)OCC)oc12 | i | i | i | i | i | . | . | . | .
COC(=O)C1=C(C)N(Cc2ccccc2)C(=NCCCCO)N[C@H]1CCc1ccccc1 | i | i | i | i | i | . | . | . | .
CSc1ccc(CN(C)C(=O)C23CC4CC(CC(Cl)(C4)C2)C3)cc1 | i | i | i | i | i | . | . | . | .
COc1ccc(CCNC(=O)CN2C(=O)C3(OCCCO3)c3ccccc32)cc1OC | i | i | i | -5.39* | i | 83.9%* | i | i | i
Cc1ccc(NC(=O)Cc2c(Cl)cccc2Cl)cc1S(=O)(=O)N(C)C | i | i | i | -19.1* | i | i | i | i | i

Source: PubChem BioAssay (Johns Hopkins Ion Channel Center)
